KCNK3 block: human KCNK3 channel inhibitors, primary screen, CHO cells, FluxOR thallium flux, B-score. Potassium channel subfamily K member 3 (Homo sapiens), O14649. FluxOR fluorescence; stronger effect = lower value. B-score at 10 µM. 0.84% of 340,000 active. AID 602410, 2012;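 active = B-score under library mean minus 4 SD, starting fluorescence ratio at most library mean plus 5 SD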;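 also: more negative B-score means stronger inhibition of thallium flux through KCNK3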
KCNQ1 inh: inhibitors of human KCNQ1 channel, primary screen, cell-based, thallium flux, high-throughput; Potassium voltage-gated channel subfamily KQT member 1 (Homo sapiens), P51787; 1.3% of 310,000 active; B-score at 10 µM; AID 2642, 2010; CHO-K1 KCNQ1, FluxOR thallium flux fluorescence; stronger effect = higher value;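 active = compounds whose thallium flux B-score, printed positive for inhibition, exceeds three library SD while starting fluorescence stays within three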;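 also: channel opened by potassium depolarization with thallium stimulus after 20 min compound exposure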
KCNQ1 pot: potentiators or activators of KCNQ1 channel, primary screen, cell-based, thallium flux, high-throughput. Potassium voltage-gated channel subfamily KQT member 1 (Homo sapiens), P51787. CHO-K1 KCNQ1, thallium flux FluxOR fluorescence; stronger effect = higher value. B-score at 10 µM. 0.35% of 310,000 active. AID 2648, 2010;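 active = fluorescence ratio B-score, a plate-corrected score, at least three library SD, with initial intensity B-score within 5 SD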
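Material: CHO-K1 cells stably expressing KCNQ1. Medium: assay buffer for compound exposure, DMSO matched across wells. Reagent: K+/Tl+ depolarizing stimulus. Compound dosing: single-concentration screen. Times: 37 °C overnight plating, 90-min dark dye load, 20-min compound pretreatment. Technique: FluxOR Tl+ flux fluorescence.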
Kir21 block: inhibitors of mouse Kir2.1 inward-rectifier potassium channel; HEK293-Kir2.1, FluxOR thallium flux fluorescence; stronger effect = lower value; Inward rectifier potassium channel 2 (Mus musculus), P35561; B-score at 10 µM; 0.85% of 310,000 active;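 active = fluorescence ratio B-score at or below minus 3 SD of library scores, with starting-brightness B-score within 2 SD, cut at about -4.2 in these data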;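 also: channel flux triggered by added potassium and thallium sulfate stimulus; B-score of peak minus minimum fluorescence over baseline after thallium stimulus; more negative B-score means stronger Kir2.1 block with less thallium influx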
KCNK9 inh: KCNK9 potassium channel inhibitors, primary screen, HEK293 cells, thallium flux. B-score at 10 µM. AID 488922, 2010. FluxOR thallium flux fluorescence; stronger effect = lower value. 1.2% of 310,000 active. Potassium channel subfamily K member 9 (Homo sapiens), Q9NPC2;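 active = ratio B-score over 3 SD below the library mean, with starting fluorescence within 5 SD of its mean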;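 also: negative B-score means less thallium flux so channel inhibition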
hERG rescue: hERG rescue from dofetilide block, primary screen, cell-based, CHO-hERG, FluxOR thallium flux, dofetilide IC70. 0.51% of 310,000 active. AID 1511, 2009. activation (rescue from dofetilide block), less the hit threshold, % at 10 µM. dofetilide IC70 present. Voltage-gated inwardly rectifying potassium channel KCNH2 (Homo sapiens), Q12809;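 active = activation above the mean of controls blocked by dofetilide plus 5 SD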;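 also: thallium influx through hERG after potassium depolarization seen as dye fluorescence rise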
Target sequence (Q12809 whole entry, looked up): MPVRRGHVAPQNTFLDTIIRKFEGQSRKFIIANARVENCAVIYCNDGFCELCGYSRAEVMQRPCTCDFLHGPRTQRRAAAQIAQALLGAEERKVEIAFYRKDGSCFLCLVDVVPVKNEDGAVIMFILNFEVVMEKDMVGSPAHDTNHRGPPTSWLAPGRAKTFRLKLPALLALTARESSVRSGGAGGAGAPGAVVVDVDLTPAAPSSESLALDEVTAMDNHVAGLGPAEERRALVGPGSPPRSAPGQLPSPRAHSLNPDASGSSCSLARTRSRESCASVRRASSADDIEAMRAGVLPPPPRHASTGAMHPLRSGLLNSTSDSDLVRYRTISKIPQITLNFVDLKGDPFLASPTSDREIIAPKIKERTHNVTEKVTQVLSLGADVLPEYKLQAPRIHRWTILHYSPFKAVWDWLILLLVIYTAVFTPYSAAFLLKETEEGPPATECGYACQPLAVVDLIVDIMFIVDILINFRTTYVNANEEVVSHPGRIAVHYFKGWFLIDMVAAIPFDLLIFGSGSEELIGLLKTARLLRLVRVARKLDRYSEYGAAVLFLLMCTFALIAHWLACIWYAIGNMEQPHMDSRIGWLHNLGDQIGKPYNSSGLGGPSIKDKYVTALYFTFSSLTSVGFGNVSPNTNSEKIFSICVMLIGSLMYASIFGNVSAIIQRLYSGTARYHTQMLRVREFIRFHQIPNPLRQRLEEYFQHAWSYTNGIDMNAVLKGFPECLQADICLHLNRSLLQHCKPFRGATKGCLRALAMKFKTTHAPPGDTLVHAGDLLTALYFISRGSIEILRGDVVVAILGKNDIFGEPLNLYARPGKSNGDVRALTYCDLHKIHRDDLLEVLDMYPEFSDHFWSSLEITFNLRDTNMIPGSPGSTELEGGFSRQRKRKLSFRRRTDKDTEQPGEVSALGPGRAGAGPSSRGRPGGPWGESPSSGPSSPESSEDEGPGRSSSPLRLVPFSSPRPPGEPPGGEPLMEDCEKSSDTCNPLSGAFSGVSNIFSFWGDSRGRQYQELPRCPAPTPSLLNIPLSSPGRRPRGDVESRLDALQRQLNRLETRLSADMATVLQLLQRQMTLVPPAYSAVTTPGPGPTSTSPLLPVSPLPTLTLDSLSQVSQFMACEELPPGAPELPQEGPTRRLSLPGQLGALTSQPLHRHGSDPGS
Each line names hits and unclear results; the compound was inactive in the other large screens. Compounds with a hit are over-represented: about 3.7% of the library has one in this group of screens.

Cc1ccc(C)c(N(CC(=O)NCc2ccco2)C(=O)CNS(=O)(=O)c2ccccc2)c1	none
CN(Cc1ccccc1F)c1nc(-c2cccs2)nc2ccccc12	KCNQ1 inh 6, KCNK9 inh -8
Cc1nc(CNC(=O)CC2C(=O)NCCN2Cc2ccc(F)cc2)cs1 (centres undefined)	none
COc1ccc(-n2cccc2/C=C/[N+](=O)[O-])cc1	Kir21 block -4.8
Cc1cc(C)cc(N(CCC#N)C(=O)COC(=O)C2CCN(c3ccc(C(F)(F)F)cn3)CC2)c1	none
O=C(NC(=S)NNC(=O)c1cccs1)c1ccccc1	KCNQ1 inh 6
CC1CC(=O)NC(=O)N1Cc1ccccc1 (centres undefined)	none (no result: KCNQ1 inh, KCNQ1 pot, Kir21 block, KCNK9 inh, hERG rescue)
Cc1ccc(NC(=O)Nc2ccc3c(c2)CCC3)cc1	none
COc1ccc(-c2oc3cccnc3c2C#CC2(O)CCCCC2)cc1	KCNQ1 inh 6
Cn1c(SCC(=O)N/N=C/c2cccs2)nc2ccccc21	none
CC1=CC(=O)N(c2cccc(C(F)(F)F)c2)C1c1ccc(Cl)cc1 (centres undefined)	KCNK9 inh -7.7
Fc1ccccc1N1CCN(c2nc(-c3cccs3)nc3ccccc23)CC1	KCNK9 inh -7.6
CCCNC(=O)NS(=O)(=O)c1ccc(Cl)cc1	none
Cc1ccc(Cl)cc1N(CC(=O)Nc1cccc(N(C)S(C)(=O)=O)c1)S(C)(=O)=O	none
COCCNC(=O)c1c(CSc2ccccc2)noc1C(=O)NCc1ccccc1	none
O=C(NC1CCCCC1)C(c1ccccc1)N(Cc1ccc2c(c1)OCO2)C(=O)c1cnsn1 (centres undefined)	KCNQ1 inh 6
Cc1ccc(S(=O)(=O)NC(C)(C)CSc2ccccn2)cc1	none
Cc1ccc(S(=O)(=O)Nc2cccc3c2O[C@H](CN(C)C(=O)Nc2cccc4ccccc24)[C@H](C)CN([C@H](C)CO)C3=O)cc1	none (no result: KCNQ1 inh, KCNQ1 pot, Kir21 block, KCNK9 inh, hERG rescue)
CC1CCN(C(=S)c2cn(Cc3ccccc3F)c3ccccc23)CC1	KCNK9 inh -6.6
COc1cc(CCCN2CCNC[C@@H]2Cc2ccc(O)cc2)cc(OC)c1OC	none
CCc1cc(-c2n[nH]c(=S)n2C(C)c2ccccc2)cs1 (centres undefined)	Kir21 block -7.8
CCn1c2ccccc2c2cc(CNCc3ccc(OC)cc3OC)ccc21	Kir21 block -9.8
CCOC(=O)CSc1nc2ccccc2c(=O)n1CC	none
CSc1nnc(C)c(/C=C/NOCc2ccc(Cl)cc2)n1	none
COCCn1c(=NC(=O)CCS(=O)(=O)c2ccccc2)sc2cc(F)ccc21	none
Cc1ccccc1-n1c2nc(=O)n(C)c(=O)c-2cc2ccccc21	KCNQ1 inh 7
Cc1c(Cl)cccc1NC(=S)NCCc1ccc(C(F)(F)F)cc1	KCNQ1 inh 7
CC(c1ccon1)N(C)C(=O)CCc1nnc(C2(c3ccc(Cl)cc3)CCC2)o1 (centres undefined)	Kir21 block -4.9
Cc1cc(C)n2nc(SCC(=O)NC3CCCC(C)C3C)nc2n1 (centres undefined)	none
CC1CC(C)CN(C(=O)C(C)N(C)CC(=O)Nc2ccccc2Cl)C1 (centres undefined)	none
CCOc1nc2ccccc2cc1C=O	KCNQ1 pot 11, hERG rescue 7.1
CC1C(=O)N2CCCc3cc(NC(=O)C(=O)NCCc4ccccc4)cc1c32 (centres undefined)	none
CN(CC(=O)NCc1ccccc1)Cc1ccc(Cl)cc1	none
N#Cc1cc([N+](=O)[O-])ccc1N1CCCC1	none
COc1ccc(N(Cc2cc3cccc(C)c3[nH]c2=O)S(=O)(=O)c2ccc(OC)cc2)cc1	none
CC(C)(C)C(=O)N1CCC(O)(CS(=O)(=O)c2ccc(Cl)c(Cl)c2)CC1	none
COc1ccc(-c2nc(-c3ccccc3)c(-c3cc([N+](=O)[O-])ccc3C)[nH]2)cc1O	KCNQ1 inh 7, KCNK9 inh -10.3
COc1ccc(CNC(=O)Cc2cn(C)c3ccccc23)c(OC)c1	Kir21 block -4.3
COC(CN(C)C(=O)c1ccc2c(c1)NC(=O)c1ccccc1S2)OC	none
CSc1nc(Cl)c(Cc2ccc(OC(C)C)cc2)c(N2CCOCC2)n1	KCNQ1 inh 7, KCNK9 inh -7.5
COc1ccccc1Cn1c(C(C)C)nc2ccccc21	Kir21 block -5
O=S(=O)(NC1CCCCC1Nc1ccc(Cl)cc1)c1ccccc1 (centres undefined)	none
COc1ccc([C@H]2/C=C\CN(S(=O)(=O)c3ccc4ccccc4c3)[C@@H](C)C(=O)N2Cc2ccc(F)cc2)cc1	KCNK9 inh -7.8
Fc1ccc(-c2nnc(-n3nnc4ccccc43)c3ccccc23)cc1	none
COc1ccc(C(CNC(=O)Cc2ccccc2F)N2CCCCC2)cc1 (centres undefined)	hERG rescue 6.3
O=C(Cn1nc(C(F)F)cc1C(F)F)NNC(=S)Nc1ccc([N+](=O)[O-])cc1	none
Cc1ccc(-c2nnc(Sc3nc4ccccc4o3)c3ccccc23)cc1	none
c1ccc(C(c2ccccc2)N2CCN(c3nc4ccccc4n4cnnc34)CC2)cc1	KCNQ1 inh 6 (no result: KCNK3 block)
Cn1c(CNc2cccc(Cl)c2)nnc1SCC(=O)OC1CCCCC1	Kir21 block -4.2
COc1cccc2cc(CC(=O)c3ccc(C)c(C)c3)c(=O)oc12	none
COc1ccccc1CNCc1cc(Br)ccc1OC	Kir21 block -6
CN(N=Nc1cccc([N+](=O)[O-])c1)c1ccccc1	KCNK9 inh -6.68
CCC(C(=O)NC1CCCCC1)N(Cc1cccs1)C(=O)c1snc(C(N)=O)c1N (centres undefined)	KCNQ1 inh 6
CCOCCN1CCN(c2c(CC)c(C)nc3cc(-c4cc(OC)cc(OC)c4)nn23)CC1	KCNK9 inh -7.2
CC[C@@](C)(NS(=O)(=O)OCC(Cl)(Cl)Cl)c1ccccc1	Kir21 block -5.1
O=c1c2cc3c(cc2[nH]c(=S)n1C1CCN(Cc2ccccc2)CC1)OCO3	none
Cc1nn(-c2ccccc2)c2nc(C(Cl)(Cl)Cl)[nH]c(=O)c12	KCNQ1 pot 12
O=S1(=O)CCOC[C@H](CC2CCCCC2)N1Cc1ccccc1Br	none
CC(CCc1ccc(O)cc1)NC(c1ccccc1)c1ccc(Cl)cc1 (centres undefined)	KCNQ1 inh 12
Cc1ccc(C(=O)CC(=O)c2cc(Cl)ccc2O)cc1	KCNQ1 pot 30
CC(=O)Nc1ccc(N2CCc3c(C)c(C#N)c4nc5ccccc5n4c32)cc1	none (no result: KCNK3 block)
